Reference: ChEMBL document CHEMBL4689842, “EUbOPEN Chemogenomics Library wave 1” (2021)

Key:
[1] = system: U2OS; test: Multiplex assay against U2OS; format: toxicity, cell-based; settings: human
Summary of the method: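 Cells were classed with CellPathfinder machine-learning gating, first as Hoechst high-intensity objects or normal cells, then (normal cells) as healthy, pyknosed or fragmented nuclei, and finally (pyknosed cells) as mitotic or apoptotic. Staining of live cells at seeding used Hoechst33342, BioTracker Green Microtubule Cytoskeleton Dye, MitoTracker Red and Annexin V Alexa Fluor 680, with imaging on a CQ1 microscope at 37°C and 5% CO2 after compound addition. Tubulin, mitochondrial-mass and membrane-permeability phenotypes are per cents of healthy-nucleus cells.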

[2] = system: U2OS; test: Incucyte cell viability with U2OS; format: toxicity, cell-based; settings: human, 10 µM, compound concentration 10 uM; further: filed as whole numbers so only -1 and 0 and 1 occur
[3] = 12 h, 1 µM, compound concentration 1 uM, replicate 1
[4] = 12 h, 1 µM, compound concentration 1 uM, replicate 2
[5] = 12 h, 10 µM, compound concentration 10 uM, replicate 1
[6] = 12 h, 10 µM, compound concentration 10 uM, replicate 2
[7] = 24 h, 1 µM, compound concentration 1 uM, replicate 1
[8] = 24 h, 1 µM, compound concentration 1 uM, replicate 2
[9] = 24 h, 10 µM, compound concentration 10 uM, replicate 1
[10] = 24 h, 10 µM, compound concentration 10 uM, replicate 2
[11] = 48 h, 1 µM, compound concentration 1 uM, replicate 1
[12] = 48 h, 1 µM, compound concentration 1 uM, replicate 2
[13] = 48 h, 10 µM, compound concentration 10 uM, replicate 1
[14] = 48 h, 10 µM, compound concentration 10 uM, replicate 2

CCCCN(CC)c1nc(C)nc2c1c(C)cn2-c1c(C)cc(C)cc1C.Cl
Population Apoptotic (%) [1, 3]: 33% | Population Healthy Nuclei (%) [1, 3]: 76% | Population Hoechst High Intensity Objects (%) [1, 3]: 8% | Population Membrane Permeable-Phenotype (%) [1, 3]: 3% | Population Mitochondria Different-Phenotype (%) [1, 3]: 7% | Population Mitotic Cells (%) [1, 3]: 66% | Population Normal (%) [1, 3]: 91% | Population Tubulin-Different-Phenotype (%) [1, 3]: 6% | Total Cell Count [1, 3]: 135 | Population Apoptotic (%) [1, 4]: 55% | Population Fragmented Nuclei (%) [1, 4]: 13% | Population Healthy Nuclei (%) [1, 4]: 77% | Population Hoechst High Intensity Objects (%) [1, 4]: 3% | Population Membrane Permeable-Phenotype (%) [1, 4]: 5% | Population Mitochondria Different-Phenotype (%) [1, 4]: 8% | Population Mitotic Cells (%) [1, 4]: 44% | Population Normal (%) [1, 4]: 96% | Population Pyknosed Nuclei (%) [1, 4]: 9% | Population Tubulin-Different-Phenotype (%) [1, 4]: 14% | Total Cell Count [1, 4]: 95 | Population Apoptotic (%) [1, 5]: 65% | Population Fragmented Nuclei (%) [1, 5]: 17% | Population Healthy Nuclei (%) [1, 5]: 67% | Population Hoechst High Intensity Objects (%) [1, 5]: 7% | Population Membrane Permeable-Phenotype (%) [1, 5]: 2% | Population Mitochondria Different-Phenotype (%) [1, 5]: 51% | Population Mitotic Cells (%) [1, 5]: 35% | Population Normal (%) [1, 5]: 92% | Population Pyknosed Nuclei (%) [1, 5]: 14% | Population Tubulin-Different-Phenotype (%) [1, 5]: 37% | Total Cell Count [1, 5]: 145 | Population Apoptotic (%) [1, 6]: 20% | Population Fragmented Nuclei (%) [1, 6]: 9% | Population Healthy Nuclei (%) [1, 6]: 83% | Population Hoechst High Intensity Objects (%) [1, 6]: 6% | Population Membrane Permeable-Phenotype (%) [1, 6]: 4% | Population Mitochondria Different-Phenotype (%) [1, 6]: 55% | Population Mitotic Cells (%) [1, 6]: 80% | Population Normal (%) [1, 6]: 93% | Population Pyknosed Nuclei (%) [1, 6]: 6% | Population Tubulin-Different-Phenotype (%) [1, 6]: 19% | Total Cell Count [1, 6]: 78 | Population Apoptotic (%) [1, 7]: 27% | Population Fragmented Nuclei (%) [1, 7]: 7% | Population Healthy Nuclei (%) [1, 7]: 85% | Population Mitochondria Different-Phenotype (%) [1, 7]: 8% | Population Mitotic Cells (%) [1, 7]: 72% | Population Pyknosed Nuclei (%) [1, 7]: 7% | Population Tubulin-Different-Phenotype (%) [1, 7]: 9% | Total Cell Count [1, 7]: 162 | Population Apoptotic (%) [1, 8]: 29% | Population Fragmented Nuclei (%) [1, 8]: 13% | Population Healthy Nuclei (%) [1, 8]: 70% | Population Hoechst High Intensity Objects (%) [1, 8]: 5% | Population Membrane Permeable-Phenotype (%) [1, 8]: 3% | Population Mitochondria Different-Phenotype (%) [1, 8]: 6% | Population Mitotic Cells (%) [1, 8]: 70% | Population Normal (%) [1, 8]: 94% | Population Pyknosed Nuclei (%) [1, 8]: 15% | Population Tubulin-Different-Phenotype (%) [1, 8]: 7% | Total Cell Count [1, 8]: 116 | Population Apoptotic (%) [1, 9]: 68% | Population Fragmented Nuclei (%) [1, 9]: 19% | Population Healthy Nuclei (%) [1, 9]: 62% | Population Hoechst High Intensity Objects (%) [1, 9]: 5% | Population Membrane Permeable-Phenotype (%) [1, 9]: 2% | Population Mitochondria Different-Phenotype (%) [1, 9]: 48% | Population Mitotic Cells (%) [1, 9]: 32% | Population Normal (%) [1, 9]: 94% | Population Pyknosed Nuclei (%) [1, 9]: 17% | Population Tubulin-Different-Phenotype (%) [1, 9]: 26% | Total Cell Count [1, 9]: 152 | Population Apoptotic (%) [1, 10]: 25% | Population Fragmented Nuclei (%) [1, 10]: 8% | Population Healthy Nuclei (%) [1, 10]: 80% | Population Hoechst High Intensity Objects (%) [1, 10]: 4% | Population Membrane Permeable-Phenotype (%) [1, 10]: 3% | Population Mitochondria Different-Phenotype (%) [1, 10]: 54% | Population Mitotic Cells (%) [1, 10]: 75% | Population Normal (%) [1, 10]: 95% | Population Pyknosed Nuclei (%) [1, 10]: 11% | Population Tubulin-Different-Phenotype (%) [1, 10]: 21% | Total Cell Count [1, 10]: 74 | Population Apoptotic (%) [1, 11]: 27% | Population Fragmented Nuclei (%) [1, 11]: 5% | Population Healthy Nuclei (%) [1, 11]: 86% | Population Hoechst High Intensity Objects (%) [1, 11]: 3% | Population Membrane Permeable-Phenotype (%) [1, 11]: 0% | Population Mitochondria Different-Phenotype (%) [1, 11]: 10% | Population Mitotic Cells (%) [1, 11]: 72% | Population Normal (%) [1, 11]: 96% | Population Pyknosed Nuclei (%) [1, 11]: 7% | Population Tubulin-Different-Phenotype (%) [1, 11]: 7% | Total Cell Count [1, 11]: 253 | Population Apoptotic (%) [1, 12]: 28% | Population Fragmented Nuclei (%) [1, 12]: 8% | Population Healthy Nuclei (%) [1, 12]: 82% | Population Hoechst High Intensity Objects (%) [1, 12]: 1% | Population Membrane Permeable-Phenotype (%) [1, 12]: 8% | Population Mitochondria Different-Phenotype (%) [1, 12]: 14% | Population Mitotic Cells (%) [1, 12]: 71% | Population Normal (%) [1, 12]: 98% | Population Pyknosed Nuclei (%) [1, 12]: 8% | Population Tubulin-Different-Phenotype (%) [1, 12]: 13% | Total Cell Count [1, 12]: 170 | Population Apoptotic (%) [1, 13]: 39% | Population Fragmented Nuclei (%) [1, 13]: 18% | Population Healthy Nuclei (%) [1, 13]: 68% | Population Hoechst High Intensity Objects (%) [1, 13]: 6% | Population Membrane Permeable-Phenotype (%) [1, 13]: 4% | Population Mitochondria Different-Phenotype (%) [1, 13]: 30% | Population Mitotic Cells (%) [1, 13]: 60% | Population Normal (%) [1, 13]: 93% | Population Pyknosed Nuclei (%) [1, 13]: 12% | Population Tubulin-Different-Phenotype (%) [1, 13]: 26% | Total Cell Count [1, 13]: 192 | Population Apoptotic (%) [1, 14]: 38% | Population Fragmented Nuclei (%) [1, 14]: 9% | Population Healthy Nuclei (%) [1, 14]: 71% | Population Hoechst High Intensity Objects (%) [1, 14]: 5% | Population Membrane Permeable-Phenotype (%) [1, 14]: 6% | Population Mitochondria Different-Phenotype (%) [1, 14]: 38% | Population Mitotic Cells (%) [1, 14]: 61% | Population Normal (%) [1, 14]: 94% | Population Pyknosed Nuclei (%) [1, 14]: 18% | Population Tubulin-Different-Phenotype (%) [1, 14]: 12% | Total Cell Count [1, 14]: 119 | Growth Rate ([2]; 0 h, replicate number 1, timepoint 0 hours): 0 | Growth Rate ([2]; 6 h, replicate number 2, timepoint 6 hours): 1 | Growth Rate ([2]; 12 h, replicate number 1, timepoint 12 hours): 0 | Growth Rate ([2]; 18 h, replicate number 1, timepoint 18 hours): 0 | Growth Rate ([2]; 18 h, replicate number 2, timepoint 18 hours): 1 | Growth Rate ([2]; 24 h, replicate number 1, timepoint 24 hours): 0 | Growth Rate ([2]; 24 h, replicate number 2, timepoint 24 hours): 1
